Legend:
[1] = biological target: T1, Neuropeptide Y receptor type 5 (Homo sapiens, UniProt Q15761); assay: Displacement of [125I]PYY from human recombinant neuropeptide Y5 receptor expressed in mouse LMtk- cells; type: cell-based
T1 sequence (Q15761 whole entry): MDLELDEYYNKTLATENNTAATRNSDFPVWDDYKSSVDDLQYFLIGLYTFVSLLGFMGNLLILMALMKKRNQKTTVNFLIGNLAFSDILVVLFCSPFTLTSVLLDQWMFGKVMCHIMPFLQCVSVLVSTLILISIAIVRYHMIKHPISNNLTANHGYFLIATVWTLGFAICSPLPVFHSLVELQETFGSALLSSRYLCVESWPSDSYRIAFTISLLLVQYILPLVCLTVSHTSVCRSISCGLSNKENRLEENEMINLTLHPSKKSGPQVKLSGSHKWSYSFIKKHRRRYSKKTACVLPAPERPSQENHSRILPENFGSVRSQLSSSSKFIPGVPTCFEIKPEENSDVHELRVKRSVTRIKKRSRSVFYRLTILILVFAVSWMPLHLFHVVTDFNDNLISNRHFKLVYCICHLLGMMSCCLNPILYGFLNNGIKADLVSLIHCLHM

[2] = biological target: Voltage-gated inwardly rectifying potassium channel KCNH2 (Homo sapiens, UniProt Q12809);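 note: radioligand displacement binding to human ERG expressed in HEK293 cells, using a [35S]-labelled spiro-benzopyran-piperidine methanesulfonamide as the displaced ligand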
[3] = Metabolic stability in rat hepatocytes assessed as hepatic clearance by serum incubation method; type: ADME, cell-based, Liver, Hepatocyte
[4] = Octanol-water distribution coefficient, log D at pH 7.4; type: physicochemical
[5] = Ratio of drug level from cerebrospinal fluid to brain in Sprague-Dawley rat at 10 mg/kg, po after 2 hrs; type: ADME, organism-based, CSF/Brain; design: dose 10 mg/kg, route oral; settings: in vivo
Brain = assay: Drug level in Sprague-Dawley rat brain at 10 mg/kg, po after 2 hrs; type: ADME, organism-based; design: dose 10 mg/kg, route oral; settings: in vivo
Method in brief: (§1)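 Male SD rats (7-10 weeks, 200-400 g) dosed orally at 10 mg/kg in 0.5% methylcellulose; at 2 h aortic blood taken under isoflurane. Plasma, brain homogenate (sonicated in water) and CSF deproteinized with 3-fold ethanol plus internal standard, -20 °C 20 min, centrifuged; LC/MS/MS with relative calibration curve. Mean, n = 2-3.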

[6] = Drug level in Sprague-Dawley rat cerebrospinal fluid at 10 mg/kg, po after 2 hrs; type: ADME, organism-based; design: dose 10 mg/kg, route oral; settings: Sprague-Dawley, cerebrospinal fluid, read-out: Drug uptake; method in brief: as §1
[7] = Ratio of drug level from brain to plasma in Sprague-Dawley rat at 10 mg/kg, po after 2 hrs; type: ADME, organism-based; design: dose 10 mg/kg, route oral; method in brief: as §1
[8] = Plasma concentration in Sprague-Dawley rat at 10 mg/kg, po after 2 hrs; type: ADME, organism-based; design: dose 10 mg/kg, route oral; method in brief: as §1

Sequence of Voltage-gated inwardly rectifying potassium channel KCNH2 (Q12809 whole entry): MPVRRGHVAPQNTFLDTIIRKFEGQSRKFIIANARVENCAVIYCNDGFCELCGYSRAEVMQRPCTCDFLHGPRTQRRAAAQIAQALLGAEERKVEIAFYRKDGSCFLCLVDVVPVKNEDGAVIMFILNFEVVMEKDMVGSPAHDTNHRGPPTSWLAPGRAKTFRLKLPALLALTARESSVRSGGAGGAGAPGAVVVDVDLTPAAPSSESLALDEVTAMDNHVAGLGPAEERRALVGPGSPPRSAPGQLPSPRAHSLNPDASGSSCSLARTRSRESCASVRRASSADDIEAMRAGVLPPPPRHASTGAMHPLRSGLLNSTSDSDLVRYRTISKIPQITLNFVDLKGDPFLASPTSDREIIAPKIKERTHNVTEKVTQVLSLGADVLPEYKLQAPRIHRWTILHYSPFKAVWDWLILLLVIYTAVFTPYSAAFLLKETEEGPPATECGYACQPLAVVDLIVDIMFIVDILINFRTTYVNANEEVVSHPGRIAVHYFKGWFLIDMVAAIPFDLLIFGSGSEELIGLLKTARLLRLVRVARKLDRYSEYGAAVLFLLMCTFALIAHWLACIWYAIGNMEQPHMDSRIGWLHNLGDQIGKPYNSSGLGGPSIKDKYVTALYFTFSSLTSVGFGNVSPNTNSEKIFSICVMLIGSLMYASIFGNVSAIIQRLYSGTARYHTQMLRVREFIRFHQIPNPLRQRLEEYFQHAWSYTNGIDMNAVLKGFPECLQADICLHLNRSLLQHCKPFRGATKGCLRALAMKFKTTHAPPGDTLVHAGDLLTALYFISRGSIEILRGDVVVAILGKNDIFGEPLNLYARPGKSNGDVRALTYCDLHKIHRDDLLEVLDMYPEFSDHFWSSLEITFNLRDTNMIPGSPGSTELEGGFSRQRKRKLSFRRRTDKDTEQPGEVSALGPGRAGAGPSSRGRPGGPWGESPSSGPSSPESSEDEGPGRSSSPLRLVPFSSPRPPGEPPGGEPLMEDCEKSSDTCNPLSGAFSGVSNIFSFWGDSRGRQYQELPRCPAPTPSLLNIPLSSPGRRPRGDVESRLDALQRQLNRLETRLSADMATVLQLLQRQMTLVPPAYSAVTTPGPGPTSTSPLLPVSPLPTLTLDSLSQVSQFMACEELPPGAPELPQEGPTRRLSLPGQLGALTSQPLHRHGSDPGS

Structure (SMILES): C[C@@H]1NC(c2cc(C#N)ccn2)=NC1(c1ccc(F)nc1)c1ccc(F)nc1
- Ki [1]: 3.1 nM
- IC50 [2]: > 10000 nM
- CLhep predicted [3]: 52 mL/min/kg
- logD [4]: 2.2

Structure (SMILES): COc1ccc([C@]2(c3ccc(F)cc3)N=C(c3cc(C#N)ccn3)N[C@H]2C)cn1
- Ki [1]: 1.1 nM
- CLhep predicted [3]: 44 mL/min/kg
- logD [4]: 3.5

Structure (SMILES): Fc1ccc(C2(c3ccc(F)cc3)CNC(c3cnccn3)=N2)cc1
- Ki [1]: 4.3 nM
- IC50 [2]: 3400 nM
- Ratio [5]: 0.011
- CLhep predicted [3]: 51 mL/min/kg
- Drug uptake (Brain): 5.9 nmol/g
- logD [4]: 3.5

Structure (SMILES): C[C@@H]1NC(c2cc(C#N)ccn2)=NC1(c1ccc(F)cc1)c1ccc(F)cc1
- Ki [1]: 1 nM
- CLhep predicted [3]: 28 mL/min/kg
- logD [4]: 4.1

Structure (SMILES): C[C@@H]1NC(c2cccc(C#N)n2)=N[C@@]1(c1ccc(F)cc1)c1ccc(F)nc1
- Ki [1]: 5.9 nM
- IC50 [2]: 6930 nM
- CLhep predicted [3]: 13 mL/min/kg
- logD [4]: 3.3

Structure (SMILES): C[C@@H]1NC(c2ccnc(C#N)c2)=N[C@@]1(c1ccc(F)cc1)c1ccc(F)nc1
- Ki [1]: 1 nM
- IC50 [2]: > 10000 nM
- Ratio [5]: 0.069
- CLhep predicted [3]: 13 mL/min/kg
- Drug uptake (Brain): 3.2 nmol/g
- logD [4]: 3.2
- concentration at 2 h [6]: 220 nM
- Kp at 2 h [7]: 0.9
- concentration at 2 h [8]: 3700 nM

Structure (SMILES): CCC[C@@H]1NC(c2cc(C#N)ccn2)=NC1(c1ccc(F)cc1)c1ccc(F)cc1
- Ki [1]: 8.6 nM
- IC50 [2]: 490 nM

Structure (SMILES): C[C@@H]1NC(c2cnccn2)=N[C@@]1(c1ccc(F)cc1)c1ccc(F)nc1
- Ki [1]: 2.2 nM
- CLhep predicted [3]: 42 mL/min/kg
- logD [4]: 2.5

Structure (SMILES): C[C@@H]1NC(c2cncc(C#N)c2)=N[C@@]1(c1ccc(F)cc1)c1ccc(F)nc1
- Ki [1]: 3.2 nM
- IC50 [2]: > 10000 nM
- Ratio [5]: 0.087
- CLhep predicted [3]: 12 mL/min/kg
- Drug uptake (Brain): 5.3 nmol/g
- logD [4]: 2.9
- concentration at 2 h [6]: 460 nM
- Kp at 2 h [7]: 1.2
- concentration at 2 h [8]: 4400 nM

Structure (SMILES): C[C@@H]1NC(c2cccc(C#N)c2)=N[C@@]1(c1ccc(F)cc1)c1ccc(F)nc1
- Ki [1]: 0.8 nM
- CLhep predicted [3]: 9 mL/min/kg
- Drug uptake (Brain): 6.1 nmol/g
- logD [4]: 3.6
- concentration at 2 h [6]: 130 nM
- Kp at 2 h [7]: 2.3
- concentration at 2 h [8]: 2600 nM

Structure (SMILES): C[C@@H]1NC(c2cnccn2)=NC1(c1ccc(F)cc1)c1ccc(F)cc1
- Ki [1]: 1.9 nM
- IC50 [2]: > 10000 nM
- CLhep predicted [3]: 57 mL/min/kg
- logD [4]: 3.7

Structure (SMILES): C[C@@H]1NC(c2cc(Cl)ccn2)=N[C@@]1(c1ccc(F)cc1)c1ccc(F)nc1
- Ki [1]: 1.8 nM
- CLhep predicted [3]: 58 mL/min/kg
- logD [4]: 3.8

Structure (SMILES): C[C@@H]1NC(c2cc(C(N)=O)ccn2)=N[C@@]1(c1ccc(F)cc1)c1ccc(F)nc1
- Ki [1]: 5.1 nM
- CLhep predicted [3]: 7 mL/min/kg
- logD [4]: 2.4

Structure (SMILES): C[C@@H]1NC(c2nccs2)=N[C@@]1(c1ccc(F)cc1)c1ccc(F)nc1
- Ki [1]: 4.1 nM
- IC50 [2]: > 10000 nM
- logD [4]: 3

Structure (SMILES): C[C@@H]1NC(c2cnsn2)=N[C@@]1(c1ccc(F)cc1)c1ccc(F)nc1
- Ki [1]: 2 nM
- CLhep predicted [3]: 58 mL/min/kg
- logD [4]: 3.1

Structure (SMILES): C[C@H]1NC(c2cc(C#N)ccn2)=NC1(c1ccc(F)cc1)c1ccc(F)cc1
- Ki [1]: 300 nM

Structure (SMILES): CC[C@@H]1NC(c2cc(C#N)ccn2)=NC1(c1ccc(F)cc1)c1ccc(F)cc1
- Ki [1]: 2.6 nM
- IC50 [2]: 490 nM

Structure (SMILES): N#Cc1ccnc(C2=NC(c3ccc(F)cc3)(c3ccc(F)cc3)CN2)c1
- Ki [1]: 2 nM
- IC50 [2]: 101 nM
- Ratio [5]: 0.004
- CLhep predicted [3]: 12 mL/min/kg
- Drug uptake (Brain): 6.4 nmol/g
- logD [4]: 4

Structure (SMILES): COc1ccnc(C2=N[C@@](c3ccc(F)cc3)(c3ccc(F)nc3)[C@H](C)N2)c1
- Ki [1]: 2.5 nM
- CLhep predicted [3]: 58 mL/min/kg
- logD [4]: 3.6

Structure (SMILES): C[C@@H]1NC(c2cc(C#N)ccn2)=N[C@]1(c1ccc(F)cc1)c1ccc(F)nc1
- CLhep predicted [3]: 56 mL/min/kg
- logD [4]: 2.9

Structure (SMILES): C[C@@H]1NC(c2cccc(S(C)(=O)=O)c2)=N[C@@]1(c1ccc(F)cc1)c1ccc(F)nc1
- Ki [1]: 2.5 nM
- IC50 [2]: > 10000 nM
- CLhep predicted [3]: 6 mL/min/kg
- logD [4]: 2.9

Structure (SMILES): C[C@@H]1NC(c2cc(C#N)ccn2)=N[C@@]1(c1ccc(F)cc1)c1ccc(=O)[nH]c1
- Ki [1]: 145 nM

Structure (SMILES): C[C@@H]1NC(c2cccc(=O)[nH]2)=N[C@@]1(c1ccc(F)cc1)c1ccc(F)nc1
- Drug uptake (Brain): 0.36 nmol/g
- logD [4]: 2.4
- concentration at 2 h [6]: 50 nM
- Kp at 2 h [7]: 0.1
- concentration at 2 h [8]: 3700 nM

Structure (SMILES): N#Cc1cccc(C2=NC(c3ccc(F)cc3)(c3ccc(F)cc3)CN2)c1
- Ratio [5]: 0.003
- Drug uptake (Brain): 8.1 nmol/g

Structure (SMILES): N#Cc1ccnc(C2=NC(c3ccc(F)cc3)(c3ccc(F)cc3)[C@H](CO)N2)c1
- Ki [1]: 3 nM
- IC50 [2]: 6100 nM
- Ratio [5]: 0.025
- CLhep predicted [3]: 11 mL/min/kg
- Drug uptake (Brain): 2.3 nmol/g
- logD [4]: 3.4
- concentration at 2 h [6]: 57 nM
- Kp at 2 h [7]: 2.1
- concentration at 2 h [8]: 1100 nM

Structure (SMILES): C[C@@H]1NC(c2nccc(C#N)n2)=N[C@@]1(c1ccc(F)cc1)c1ccc(F)nc1
- Ki [1]: 3.6 nM
- CLhep predicted [3]: 30 mL/min/kg
- logD [4]: 2.2

From ChEMBL document CHEMBL1138528, “Discovery of tetrasubstituted imidazolines as potent and selective neuropeptide Y Y5 receptor antagonists: reduced human ether-a-go-go related gene potassium channel binding affinity and potent antiobesity effect” (J Med Chem, 2009)
